# According to publication PMC4838375 (Nucleic Acids Research, 2016):
# B1: PHDVC5HCHNSD1: Murine NSD1 PHDvC5HCH (Glu2117–Asp2207), tandem domain, human residue numbering Glu2116–Asp2206 (protein, UniProt O88491 2117-2207, looked up, fragment)
# chain: REYVPPTATSPPSPGTQPKEQSSEMATQGPKKSDQPPTDATQLLPLSKKALTGSCQRPLLPERPPERTDSSSHLLDRIRDLAGSGTKSQSL
# Experiment: 15N relaxation, tumbling correlation time
# Format: physicochemical, murine
# Details: 15N relaxation (R2/R1), free protein, 600 MHz, 295 K
# Summary of the method: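 Uniformly ¹⁵N-labelled domain expressed in E. coli BL21(DE3) on ¹⁵NH₄Cl minimal medium. Typical sample 0.3–0.4 mM in 20 mM sodium phosphate pH 6.3, 0.15 M NaCl, 2 mM DTT, 50 μM ZnCl₂. R1 sampled at 13 delays (50–2000 ms), R2 at 11 (12–244 ms), with heating compensation, random order and 2.5 s recovery. Duplicates fitted to two-parameter exponentials. τc from R2/R1, using non-overlapped residues with hetNOE > 0.65.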
molecule,measurement,value
B1,correlation time (free),7.96±0.41 ns
